Source: publication PMC6847989 (International Journal of Nanomedicine, 2019)

How the values were obtained:
[1] = In vitro drug release / dissolution in PBS buffer; type: physicochemical; conditions: PBS 150 mM, pH 7.4, 37°C, 72 hrs
Method in brief: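 Release was by dialysis (3500 MWCO bag) into 20 mL PBS. Test powder (1.0 mg) was dispersed in 5 mL PBS at 37°C, or loaded hydrogel (250 μL) was placed in the bag. At set times 3 mL of outer buffer was withdrawn and replaced with fresh buffer. IGUR was quantified by UV absorbance at 309 nm.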

[2] = system: RA-FLS; test: MTS cell proliferation assay; type: cell-based, human; conditions: 48 hr
Method in brief: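 Primary RA-FLS were grown from explants of patients' synovial tissue in DMEM/20% FBS and used at passages 3–6. Cells were seeded at 3×10³ cells/100 μL and allowed to adhere overnight. They were exposed for 48 h to test compound at 40, 80, 160 or 320 μg/mL in 10% FBS high-glucose DMEM, alongside medium, PBS or blank-gel controls. After MTS for 2 h, absorbance was read at 490 nm, with six replicate wells per group.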

[3] = system: RA-FLS; test: Transwell migration assay; type: cell-based, human; conditions: 320 μg/mL, 48 hrs
Method in brief: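 RA-FLS (3×10³ cells/100 μL) in serum-free medium were placed in the upper chamber of 8-μm transwells with test compound (40–320 μg/mL). The lower chamber held 10% FBS as chemoattractant. After 48 h at 37°C, non-migrated cells were swabbed off. Underside cells were fixed in 4% paraformaldehyde for 30 min at room temperature, stained with 0.1% crystal violet, and counted in 5 random fields; three independent experiments.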

[4] = system: RA-FLS; test: Matrigel transwell invasion assay; type: cell-based, human; conditions: 320 μg/mL, 48 hrs
Method in brief: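 Transwell inserts were coated with Matrigel diluted in cold serum-free medium (medium:Matrigel 5:1) and incubated overnight. RA-FLS (3×10³ cells/100 μL) in serum-free medium plus test compound (40–320 μg/mL) were placed above 10% FBS for 48 h at 37°C. Invaded cells were fixed in 4% paraformaldehyde, stained with crystal violet, and counted in 5 random fields; three independent replicates.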

[5] = In vivo pharmacokinetics, plasma concentration by HPLC; parameters: species or system female Lewis rats; conditions: female, Lewis, rat, po, 10 mg/kg
Method in brief: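 Healthy female Lewis rats (150 ± 10 g, 6 weeks) received a single oral 10 mg/kg dose of test compound suspended in 0.5% sodium CMC in water. Heparinized blood was drawn at 10 and 30 min and at 1, 2, 3, 4, 6, 8, 12, 18 and 24 h. Plasma drug was measured by HPLC, and parameters were calculated from the concentration–time curve.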

[6] = system: collagen-induced arthritis (CIA) rats; test: Therapeutic efficacy in collagen-induced arthritis; type: in vivo, female Lewis rats; conditions: 10 mg/kg intragastrically daily
Method in brief: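 Female Lewis rats (150 ± 10 g, 6 weeks) given bovine type II collagen in complete Freund's adjuvant (400 μg collagen s.c.), reboosted day 7 with incomplete adjuvant. Test compound in 0.5% CMC, 10 mg/kg intragastric daily for 21 days; n = 7 per group, untreated CIA and healthy rats as controls. Every 3 days, two researchers record weight, ankle diameter and arthritis index (each paw 0–4, maximum 16).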

[7] = system: collagen-induced arthritis (CIA) rats; test: Histological evaluation of ankle joints of CIA rats; type: in vivo, female Lewis rats; conditions: 10 mg/kg intragastrically daily, 21 days
Method in brief: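 CIA was induced in female Lewis rats (150 ± 10 g, 6 weeks) by s.c. injection of bovine type II collagen emulsified in complete Freund's adjuvant (400 μg collagen), then boosted 7 days later with collagen in incomplete adjuvant. Oral test compound was given in 0.5% CMC for 21 days (n = 7). Right ankles were fixed, decalcified, paraffin-embedded, and stained with H&E and safranin O–fast green. Sections were given a Mankin score (5 grades) over multiple fields. Groups were compared by Mann–Whitney U or ANOVA.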

[8] = system: IL-6; test: ELISA of IL-6 in serum and synovial homogenate supernatant of CIA rats; type: in vivo, female Lewis rats; conditions: 10 mg/kg intragastrically daily, 21 days
Method in brief: (§1)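 Female Lewis rats; CIA from bovine type II collagen in complete Freund's adjuvant (400 μg collagen s.c.), boosted day 7 with incomplete adjuvant. Test compound in 0.5% CMC, 10 mg/kg intragastric daily, 21 days; n = 7, untreated CIA and healthy controls. Serum from canthus blood (300 × g, 10 min) and synovial homogenate supernatant (PBS, protease inhibitors) assayed by high-sensitivity ELISA; mean ± SD.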

[9] = system: TNF-α; test: ELISA of TNF-α in serum and synovial homogenate supernatant of CIA rats; type: in vivo, female Lewis rats; conditions: 10 mg/kg intragastrically daily, 21 days
Method in brief: as §1

[10] = system: IL-1β; test: ELISA of IL-1β in serum and synovial homogenate supernatant of CIA rats; type: in vivo, female Lewis rats; conditions: 10 mg/kg intragastrically daily, 21 days
Method in brief: as §1

[11] = cited from earlier work

dissolution rate (dissolved/released IGUR) [1]: 28.65%
AUC(0-t) [5]: 111 µg·h/mL
Cmax [5]: 12700 ng/mL
half-life [5]: 3.7 h
SMILES: CS(=O)(=O)Nc1cc2occ(NC=O)c(=O)c2cc1Oc1ccccc1 [raw IGUR, Iguratimod]
relative cell proliferation ratio ([2]; 160 μg/mL): 83.72 ± 1.41%
relative cell proliferation ratio ([2]; 320 μg/mL): 80.73 ± 2.14%
relative cell migration ratio [3]: 44.69 ± 1.58%
relative cell invasion ratio [4]: 44.59 ± 2.24%
body weight vs CIA group ([6]; 13th day of administration): significantly higher than in the CIA group
AI scores vs CIA group ([6]; 16th day of administration): significantly lower than in the CIA group
H&E histology of ankle joints vs CIA group [7]: less infiltration of inflammatory cells in the synovial tissue and no obvious bone erosion
Mankin's score vs CIA group ([7]; P < 0.05): significantly lower
synovitis score vs CIA group ([7]; P < 0.05): significantly lower
area of ankle cartilage vs CIA group ([7]; saffron O-fixing green staining, Image J, P < 0.05): increased significantly
serum level of IL-6 vs CIA group [8]: significantly lower than those in the CIA group
serum level of TNF-α vs CIA group [9]: significantly lower than those in the CIA group
serum level of IL-1β vs CIA group [10]: significantly lower than those in the CIA group
solubility in aqueous solvents [11]: practically insoluble
